This is an account of results in ChEMBL document CHEMBL4842350, “Discovery of a Novel Bromodomain and Extra Terminal Domain (BET) Protein Inhibitor, I-BET282E, Suitable for Clinical Progression” (J Med Chem, 2021).

Series [1] can be described thus: Unbound fraction in Balb/C mouse blood at 100 to 1000 ng/ml by LC-MS/MS-based rapid equilibrium dialysis method. In kind it is ADME, tissue-based. As to conditions: dose 100-1000 ng/ml. The method, boiled down:
(§1)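 Whole blood (male Balb/C mouse, male Wistar Han rat, male Beagle dog; human from one unmedicated donor) spiked to nominal 100 and 1000 ng/mL; 10 min at 37 °C, then rapid equilibrium dialysis against PBS 4 h at 37 °C, 100 rpm. Matrix-matched acetonitrile extraction, LC-MS/MS; mean of n = 6.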
Background: Equilibrium dialysis compares concentrations on both sides of a semipermeable membrane.

The nature of series [2]: Total blood clearance in CD1 mouse at 1 mg/kg/hr, iv measured upto 24 hrs by LC-MS/MS analysis relative to hepatic blood flow. In kind it is ADME, organism-based. As to conditions: in vivo. The method, boiled down:
(§2)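 Surgically cannulated male CD1 mice (n = 3), 1 h iv infusion via jugular vein at 1 mg/kg/h (0.2 mg/mL in 2% DMSO/98% 10% Kleptose HPB in saline, 5 mL/kg/h). Tail-vein blood to 24 h plus terminal cardiac sample at 26 h; LC-MS/MS, LLQ 5 ng/mL. Mean ± SD.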

Series [3] can be described thus: Unbound fraction in human blood at 100 to 1000 ng/ml by LC-MS/MS-based rapid equilibrium dialysis method. The class given is ADME, tissue-based. The conditions noted are these: dose 100-1000 ng/ml. The method, boiled down:
as §1

A short description of series [4]: Clearance in Wistar Han rat blood at 1 mg/kg/hr, iv measured upto 26 hrs by LC-MS/MS analysis. The class given is ADME, organism-based.
The nature of series [5]: Tmax in Beagle dog at 5 mg/kg, po measured upto 24 hrs by HPLC-MS/MS analysis. In kind it is ADME, organism-based, Canis lupus familiaris. As to conditions: in vivo. The method, boiled down:
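Oral suspension in 1% (w/v) hydroxypropylmethyl cellulose in water; male rats (n = 3) and male dogs (n = 4). AUC taken from 0 h to last quantifiable time point; Cmax is maximum observed plasma concentration; Tmax reported as median. Mean ± SD.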

Series [6] is described as follows: Volume of distribution at steady state in Beagle dog at 1 mg/kg/hr, iv measured upto 28 hrs by LC-MS/MS analysis. The conditions noted are these: in vivo, read-out: Vdss. In kind it is ADME, organism-based, Canis lupus familiaris.
A short description of series [7]: Half life in Beagle dog at 1 mg/kg/hr, iv measured upto 28 hrs by LC-MS/MS analysis. The class given is ADME, organism-based, Canis lupus familiaris. As to conditions: in vivo.
Series [8] concerns the target Cytochrome P450 2D6 (Homo sapiens, UniProt P10635). In words: Inhibition of recombinant human CYP2D6 expressed in Escherichia coli using MMC as probe substrate incubated for 15 to 60 mins by fluorometric assay. The class given is ADME. The method, boiled down:
(§3)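 Recombinant human CYPs coexpressed with NADPH reductase in E. coli bactosomes (0.1 mg protein/mL); profluorescent substrates ER (1A2), BMC (2C19), MMC (2D6), VividGreen or VividRed (3A4).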

The nature of series [9]: Unbound fraction in Wistar Han rat blood at 100 to 1000 ng/ml by LC-MS/MS-based rapid equilibrium dialysis method. In kind it is ADME, tissue-based. As to conditions: dose 100-1000 ng/ml. Summed up: as §1
Series [10] is described as follows: Volume of distribution at steady state in CD1 mouse at 1 mg/kg/hr, iv measured upto 24 hrs by LC-MS/MS analysis. The class given is ADME, organism-based. The conditions noted are these: in vivo, read-out: Vdss. Summed up:
as §2

Series [11] in a line: Unbound fraction in Beagle dog blood at 100 to 1000 ng/ml by LC-MS/MS-based rapid equilibrium dialysis method. The class given is ADME, tissue-based, Canis lupus familiaris. The conditions noted are these: dose 100-1000 ng/ml. The method, boiled down: as §1
Series [12] addresses Cytochrome P450 2C19 (Homo sapiens, UniProt P33261). Put plainly: Inhibition of recombinant human CYP2C19 expressed in Escherichia coli using BMC as probe substrate incubated for 15 to 60 mins by fluorometric assay. The class given is ADME. The method, boiled down:
as §3

The nature of series [13]: Oral bioavailability in CD1 mouse at 3 mg/kg measured upto 8 hrs by LC-MS/MS analysis. The class given is ADME, organism-based. The conditions noted are these: in vivo. The method, boiled down:
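Naive male CD1 mice (n = 3) given 3 mg/kg by oral gavage as suspension in 1% (w/v) methylcellulose 400, 0.6 mg/mL. Tail-vein blood to 8 h plus terminal cardiac sample at 12 h; LC-MS/MS, LLQ 5 ng/mL.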

Chain of Cytochrome P450 2D6 (P10635 whole entry): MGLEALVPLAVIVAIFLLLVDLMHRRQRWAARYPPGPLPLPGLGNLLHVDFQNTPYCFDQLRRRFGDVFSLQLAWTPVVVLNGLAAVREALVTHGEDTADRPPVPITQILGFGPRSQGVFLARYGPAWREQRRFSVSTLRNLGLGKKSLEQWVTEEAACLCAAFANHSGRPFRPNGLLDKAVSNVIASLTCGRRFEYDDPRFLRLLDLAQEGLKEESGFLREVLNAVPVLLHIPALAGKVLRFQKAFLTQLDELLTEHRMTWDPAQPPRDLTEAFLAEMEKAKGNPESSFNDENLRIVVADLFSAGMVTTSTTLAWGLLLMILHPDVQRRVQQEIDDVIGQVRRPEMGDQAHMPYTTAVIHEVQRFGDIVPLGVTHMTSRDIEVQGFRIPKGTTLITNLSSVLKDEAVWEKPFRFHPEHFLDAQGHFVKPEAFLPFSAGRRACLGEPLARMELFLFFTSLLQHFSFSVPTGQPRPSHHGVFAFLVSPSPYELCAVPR
Chain of Cytochrome P450 2C19 (P33261 whole entry): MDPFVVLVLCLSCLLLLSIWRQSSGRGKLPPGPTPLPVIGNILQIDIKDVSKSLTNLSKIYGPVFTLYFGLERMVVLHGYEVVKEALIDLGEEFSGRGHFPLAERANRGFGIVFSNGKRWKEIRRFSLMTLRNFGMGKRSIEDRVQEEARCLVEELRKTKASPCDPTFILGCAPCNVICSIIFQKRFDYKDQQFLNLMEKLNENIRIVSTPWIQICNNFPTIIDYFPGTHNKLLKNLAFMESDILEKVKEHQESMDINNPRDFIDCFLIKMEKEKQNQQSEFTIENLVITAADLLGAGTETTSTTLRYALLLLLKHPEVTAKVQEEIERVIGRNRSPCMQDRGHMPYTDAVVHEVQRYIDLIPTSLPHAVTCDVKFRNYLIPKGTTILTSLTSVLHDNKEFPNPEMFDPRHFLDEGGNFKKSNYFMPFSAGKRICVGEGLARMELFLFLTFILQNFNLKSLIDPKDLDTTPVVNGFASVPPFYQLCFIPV

Turning to `COC[C@@H](C)n1c(C2CCOCC2)nc2cnc3cc(-c4c(C)noc4C)c(OC)cc3c21`, the fraction unbound – broadly, the share of the substance not bound to proteins or other matrix – in [1] is 0.1; in [3], 0.17; in series [9], 0.16; in series [11], 0.24. The molecule also had a CLH in [2] of 19%. The clearance (commonly the rate of elimination divided by the concentration) in series [4] worked out at 20 mL/min/kg. Further, the Tmax (usually the time from dosing to the highest level) in [5] is 0.75 h. Besides, the Vd in series [6] came to 3.1 L/kg; in series [10], 1.9 L/kg. Also, the half-life (usually the time in which the quantity being followed falls by half) in series [7] was 1.8 h. Also, the IC50 in [8] and in series [12] was over 50 µM throughout. Besides, the bioavailability (usually the share of a dose that reaches the circulation, judged against a reference dose that is usually intravenous) in [13] was 51%.
